TRPC4 act: activators of mouse TRPC4 channel, primary screen, Fluo4 calcium, HEK293 TRPC4beta/mu-opioid cells; Short transient receptor potential channel 4 (Mus musculus), Q9QUQ5; Fluo4 calcium fluorescence; active compounds read high; B-score at 10 µM; 0.49% of 310,000 active;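 active = B-score above 5 SD of library B-scores, and initial fluorescence ratio not above library mean plus 5 SD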;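 also: positive B-score marks a calcium rise read as TRPC4 activation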
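System – HEK293 cells stably co-expressing mouse TRPC4beta and mu-opioid receptor · Signal – Fluo4 calcium-sensitive dye fluorescence, kinetic, 1 Hz baseline · Benchmarks – buffer (low) and maximal DAMGO (high) · Read-out – B score of integrated fluorescence ratio per well · Incubation – dye loading 45 min room temperature, 110 s kinetic read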
TRPC4 potent: positive allosteric modulators of TRPC4, primary screen, cell-based, mouse TRPC4beta, HEK293 mu-opioid, Fluo-4 calcium | B-score at 10 µM | DAMGO EC20, Fluo-4 Ca2+ flux; active compounds read high | Short transient receptor potential channel 4 (Mus musculus), Q9QUQ5 | 0.42% of 310,000 active;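 active = B-score of calcium response area above 5 SD of library B-scores, with initial fluorescence ratio within 5 SD of library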;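 also: B-score of integrated fluorescence ratio over time as area under calcium response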
TRPC6 inh: mouse TRPC6 channel inhibitors, primary screen, cell-based, HEK293, membrane potential dye; 1.1% of 310,000 active; B-score at 10 µM; Short transient receptor potential channel 6 (Mus musculus), Q61143; AID 2553, 2010; ACh-evoked depolarization; active compounds read low;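 active = B-score under library mean minus 3 SD, initial fluorescence not abnormally high, positive integrated signal ratio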;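 also: B-score derived from integrated fluorescence ratio over the kinetic read; more negative B-score means stronger inhibition of depolarization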
Target sequence (Q61143 whole entry, looked up): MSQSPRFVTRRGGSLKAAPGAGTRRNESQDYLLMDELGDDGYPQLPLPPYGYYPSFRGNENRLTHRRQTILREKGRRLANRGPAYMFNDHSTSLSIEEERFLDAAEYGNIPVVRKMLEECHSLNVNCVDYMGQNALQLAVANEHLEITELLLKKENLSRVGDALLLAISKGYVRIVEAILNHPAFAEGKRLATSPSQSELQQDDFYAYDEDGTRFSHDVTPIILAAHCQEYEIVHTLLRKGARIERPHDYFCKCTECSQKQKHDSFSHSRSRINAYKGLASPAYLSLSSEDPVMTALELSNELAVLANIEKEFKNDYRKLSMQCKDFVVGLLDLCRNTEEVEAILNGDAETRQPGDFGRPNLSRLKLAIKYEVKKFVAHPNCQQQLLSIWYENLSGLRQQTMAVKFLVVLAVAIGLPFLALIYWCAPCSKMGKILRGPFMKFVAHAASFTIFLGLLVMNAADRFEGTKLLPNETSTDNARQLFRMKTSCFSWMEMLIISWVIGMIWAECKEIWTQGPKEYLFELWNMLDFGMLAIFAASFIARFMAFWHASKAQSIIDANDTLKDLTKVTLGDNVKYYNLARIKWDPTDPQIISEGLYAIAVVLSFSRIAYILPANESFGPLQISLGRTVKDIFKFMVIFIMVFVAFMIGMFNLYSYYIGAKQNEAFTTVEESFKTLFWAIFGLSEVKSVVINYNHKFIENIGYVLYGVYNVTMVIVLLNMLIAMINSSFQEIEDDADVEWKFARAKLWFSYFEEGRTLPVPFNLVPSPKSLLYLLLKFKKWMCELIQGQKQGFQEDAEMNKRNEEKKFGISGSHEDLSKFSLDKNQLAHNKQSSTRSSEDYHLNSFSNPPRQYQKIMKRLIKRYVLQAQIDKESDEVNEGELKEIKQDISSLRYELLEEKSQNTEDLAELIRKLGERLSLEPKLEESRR
TRPC4 block: inhibitors of mouse TRPC4 channel, primary screen, Fluo4 calcium, HEK293 TRPC4beta/mu-opioid cells | B-score at 10 µM | 0.39% of 300,000 active | DAMGO-evoked Fluo4 calcium flux; active compounds read low | Short transient receptor potential channel 4 (Mus musculus), Q9QUQ5;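 active = B-score over 3 SD under the library average, no early fluorescence shift, positive overall ratio signal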
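System: stable TRPC4beta/mu-opioid receptor HEK293 cells; Dosing: single-point compound dosing; Measured by: Fluo4 Ca2+ flux fluorescence; Read-out basis: per-well B score of integrated baseline-normalized Fluo4 ratio.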
Platelet DG rel: inhibitors of platelet dense granule secretion, primary screen, cell-based, MLPCN, human platelets | AID 1663, 2009 | human platelet-rich plasma, SFLLRN dense granule ATP release, luminescence | inhibition, %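 (compounds screened at 7.5 µM in platelet-rich plasma)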 | 0.22% of 300,000 active;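 active = mean replicate score, as percent of positive control, at or above 50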
TRPC6 act: mouse TRPC6 channel activators, primary screen, cell-based, HEK293, membrane potential dye | Short transient receptor potential channel 6 (Mus musculus), Q61143 | B-score at 10 µM | 0.13% of 310,000 active | HEK293-TRPC6 membrane potential dye fluorescence; active compounds read high;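 active = B-score of the integrated fluorescence ratio above library mean plus 3 SD, and starting fluorescence ratio within library mean plus 5 SD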;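 also: higher score means more depolarization so channel activation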
Numbers without * were called inactive. This is a sample that favours compounds with a hit; in the whole collection about 2.5% have one here.

For COc1cc(/C=C(\C#N)c2nc3c(s2)CCCC3)ccc1O the results were TRPC4 act 91*, TRPC4 potent inactive, TRPC6 inh inactive, TRPC4 block inactive, Platelet DG rel -7 and TRPC6 act 93*.
For CCN(Cc1cc(OC)c(OC)c(OC)c1)C(=S)Nc1cccc(SC)c1 the results were TRPC4 act inactive, TRPC4 potent inactive, TRPC6 inh inactive, TRPC4 block inactive, Platelet DG rel 25 and TRPC6 act inactive.
Screening O=C(COCC(=O)Nc1cccc(C(F)(F)F)c1)Nc1cccc(C(F)(F)F)c1 returned TRPC4 act inactive, TRPC4 potent inactive, TRPC6 inh inactive, TRPC4 block inactive, Platelet DG rel -1 and TRPC6 act inactive.
O=C1Nc2ccccc2Nc2ncccc21 was read as TRPC4 act inactive, TRPC4 potent inactive, TRPC6 inh inactive, TRPC4 block inactive, Platelet DG rel 61* and TRPC6 act inactive.
Screening O=C(c1ccccc1F)N1CCN(c2ccc([N+](=O)[O-])c3cccnc23)CC1 returned TRPC4 act inactive, TRPC4 potent 29*, TRPC6 inh inactive, TRPC4 block inactive, Platelet DG rel -6 and TRPC6 act inactive.
`CC(C)c1c(O)nc(SCC(=O)N2CCOCC2)[nH]c1=O` gave TRPC4 act inactive, TRPC4 potent inactive, TRPC6 inh inactive, TRPC4 block inactive, Platelet DG rel 0 and TRPC6 act inactive.
`Cc1ccc(Nc2nc(N3CCN(C)CC3)nc(N)c2[N+](=O)[O-])cc1C` gave TRPC4 act inactive, TRPC4 potent inactive, TRPC6 inh inactive, TRPC4 block inactive, Platelet DG rel -11 and TRPC6 act inactive.
O=C(CCCN1C(=O)/C(=C/c2ccccc2Cl)SC1=S)NNC(=O)c1ccc(Cl)cc1Cl was read as TRPC4 act inactive, TRPC4 potent inactive, TRPC6 inh inactive, TRPC4 block inactive, Platelet DG rel 53* and TRPC6 act inactive.
`C1CC(CN2CCOCC2)CN(Cc2nc(CC3CC3)no2)C1` (configuration not stated) gave TRPC4 act inactive, TRPC4 potent inactive, TRPC6 inh inactive, TRPC4 block inactive, Platelet DG rel 2 and TRPC6 act inactive.
For Cc1ccc(-c2nc(-c3ccccn3)no2)cc1 the results were TRPC4 act inactive, TRPC4 potent inactive, TRPC6 inh inactive, TRPC4 block inactive, Platelet DG rel 52* and TRPC6 act inactive.
For CCN(CC(=O)NCc1ccc(F)cc1)C(=O)c1ccc(COc2ccccc2)cc1 the results were TRPC4 act inactive, TRPC4 potent inactive, TRPC6 inh inactive, TRPC4 block inactive, Platelet DG rel -7 and TRPC6 act inactive.
Screening Cc1cccc[n+]1CC(=O)Nc1ccc([N+](=O)[O-])cc1Cl returned TRPC4 act inactive, TRPC4 potent inactive, TRPC6 inh inactive, TRPC4 block inactive, Platelet DG rel 3 and TRPC6 act inactive.
Oc1ccc(-c2nc3c4c(ncn3n2)-c2ccccc2CC42CCCC2)cc1 was read as TRPC4 act inactive, TRPC4 potent inactive, TRPC6 inh inactive, TRPC4 block inactive, Platelet DG rel 5 and TRPC6 act inactive.
For CCc1nnc(NC(=O)CSc2ccc(-c3ccc(-n4cccn4)cc3)nn2)s1 the results were TRPC4 act inactive, TRPC4 potent inactive, TRPC6 inh inactive, TRPC4 block inactive, Platelet DG rel 0 and TRPC6 act inactive.
`CN1C2C=C(N(CCc3c[nH]c4ccccc34)C(=O)c3ccc(Cl)cc3)CC1CC2` (configuration not stated) gave TRPC4 act 88*, TRPC4 potent inactive, TRPC6 inh inactive, TRPC4 block -6*, Platelet DG rel 5 and TRPC6 act inactive.
CC(=O)n1cc([C@@H]2C=C(C(=O)NCc3ccccc3)O[C@H](OCc3ccc(CO)cc3)C2)c2ccccc21 was read as TRPC4 act inactive, TRPC4 potent 15*, TRPC6 inh inactive, TRPC4 block inactive, Platelet DG rel 3 and TRPC6 act inactive.
`Cc1ccc(N(Cc2cc3ccc(C)cc3[nH]c2=O)S(=O)(=O)c2ccccc2)cc1` gave TRPC4 act inactive, TRPC4 potent inactive, TRPC6 inh inactive, TRPC4 block inactive, Platelet DG rel 21 and TRPC6 act inactive.
`O=c1c(NCCc2ccc(Cl)cc2)c(-c2ccccc2)c1=O` gave TRPC4 act inactive, TRPC4 potent 14*, TRPC6 inh inactive, TRPC4 block inactive, Platelet DG rel 19 and TRPC6 act inactive.
`C#CCNC(=O)C1=C[C@H](C2CCCCC2)C[C@H](OCc2ccc(CO)cc2)O1` gave TRPC4 act 57*, TRPC4 potent inactive, TRPC6 inh inactive, TRPC4 block inactive, Platelet DG rel 2 and TRPC6 act inactive.
`CC(Sc1nnnn1-c1ccccc1)C(=O)Nc1ccc(N2CCN(C)CC2)cc1` (configuration not stated) gave TRPC4 act 47*, TRPC4 potent inactive, TRPC6 inh inactive, TRPC4 block inactive, Platelet DG rel -1 and TRPC6 act inactive.
`CCOc1ccc(Nc2nc(N)c3ccccc3n2)cc1` gave TRPC4 act inactive, TRPC4 potent inactive, TRPC6 inh inactive, TRPC4 block inactive, Platelet DG rel 90* and TRPC6 act inactive.
`NCCNC(=O)c1c(O)c2cccc3c2n(c1=O)CCC3` gave TRPC4 act 104*, TRPC4 potent inactive, TRPC6 inh inactive, TRPC4 block inactive, Platelet DG rel -6 and TRPC6 act inactive.
Screening COCCNc1nc(-c2ccccc2)nc2ccccc12 returned TRPC4 act inactive, TRPC4 potent inactive, TRPC6 inh inactive, TRPC4 block -5*, Platelet DG rel -3 and TRPC6 act inactive.
`Cc1cc(=O)[nH]c(SCC(=O)Nc2nonc2C)n1` gave TRPC4 act inactive, TRPC4 potent inactive, TRPC6 inh inactive, TRPC4 block inactive, Platelet DG rel 1 and TRPC6 act inactive.
Cn1ccnc1SCC(=O)Nc1cc(F)ccc1F was read as TRPC4 act inactive, TRPC4 potent inactive, TRPC6 inh inactive, TRPC4 block inactive, Platelet DG rel -19 and TRPC6 act inactive.
COC(=O)c1ccc(C(=S)N2CCCCC2)cc1 was read as TRPC4 act inactive, TRPC4 potent inactive, TRPC6 inh inactive, TRPC4 block inactive, Platelet DG rel 2 and TRPC6 act inactive.
For NCCC(=O)N1c2ccccc2Sc2ccccc21 the results were TRPC4 act inactive, TRPC4 potent inactive, TRPC6 inh inactive, TRPC4 block inactive, Platelet DG rel -3 and TRPC6 act inactive.

Compound activity (PubChem BioAssay)
